Results taken from PMC2760637 (Journal of molecular recognition : JMR, 2009).
One block for each molecule: values may come before it. *1 amine or outer side, *2 acyl side, *3 side chain or, on linkers, in order; H or OH if unused. Bridges are numbered along the chain shown (N, C = ends). [ ]: non-standard residue; d: D form. Tyr(OMe) = O-methyl-tyrosine, COc1ccc(C[C@H](N[*:1])C(=O)[*:2])cc1

Key:
[1] = test system: classical pathway of complement activation; assay: Complement inhibition assay; format: biochemical
Procedure, shortened: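 Classical-pathway activation was triggered by antigen–antibody complexes formed on the ELISA plate: an albumin-coated plate bound by a polyclonal anti-ovalbumin antibody. C3b deposited in the presence of the test peptide was detected by ELISA. Percent inhibition was plotted against peptide concentration and fitted to a logistic dose-response function to derive IC50.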

[2] = biological target: complement C3 (Homo sapiens) (UniProt P01024); assay: ITC; conditions: cited from earlier work
[3] = biological target: complement C3 (Homo sapiens), P01024; assay: ITC; conditions: Y4 is O-methyl-Tyr, N-acetyl, C-amide, disulfide C2-C12

Molecule: Ac-ICV(1MeW)QisoDWGAHRCT [4(1MeW)6(isoD)]
- inhibitory activity (in words) ([1]; listed as 4(1MeW)6isoD): lacked inhibitory activity
- inhibitory activity (in words) ([1]; listed as 6isoD): complete loss of activity

Molecule: compstatin 4(5MeW)
- Kd [2]: 120 nM

- Kd [3]: 115 nM
B1: compstatin 4MeY (peptide)
chain: Ac-ICV[Tyr(OMe)]QDWGAHRCT-NH2
modifications: disulfide 2-12
SMILES: CC[C@H](C)[C@H](NC(C)=O)C(=O)N[C@H]1CSSC[C@@H](C(=O)N[C@H](C(N)=O)[C@@H](C)O)NC(=O)[C@H](CCCNC(=N)N)NC(=O)[C@H](Cc2c[nH]cn2)NC(=O)[C@H](C)NC(=O)CNC(=O)[C@H](Cc2c[nH]c3ccccc23)NC(=O)[C@H](CC(=O)O)NC(=O)[C@H](CCC(N)=O)NC(=O)[C@H](Cc2ccc(OC)cc2)NC(=O)[C@H](C(C)C)NC1=O
